# AHR activator: AHR activators, primary screen, cell-based, luminescence, luciferase reporter, human. Aryl hydrocarbon receptor (Homo sapiens), P35869. AHR-responsive luciferase reporter cells. activation, % at 5 µM. 320,000 tested, 2.5% active. AID 2796, 2010; in the data active means activation above about 47%;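 further: 0% = vehicle wells and 100% = reference agonist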
# Target sequence (P35869 whole entry, looked up): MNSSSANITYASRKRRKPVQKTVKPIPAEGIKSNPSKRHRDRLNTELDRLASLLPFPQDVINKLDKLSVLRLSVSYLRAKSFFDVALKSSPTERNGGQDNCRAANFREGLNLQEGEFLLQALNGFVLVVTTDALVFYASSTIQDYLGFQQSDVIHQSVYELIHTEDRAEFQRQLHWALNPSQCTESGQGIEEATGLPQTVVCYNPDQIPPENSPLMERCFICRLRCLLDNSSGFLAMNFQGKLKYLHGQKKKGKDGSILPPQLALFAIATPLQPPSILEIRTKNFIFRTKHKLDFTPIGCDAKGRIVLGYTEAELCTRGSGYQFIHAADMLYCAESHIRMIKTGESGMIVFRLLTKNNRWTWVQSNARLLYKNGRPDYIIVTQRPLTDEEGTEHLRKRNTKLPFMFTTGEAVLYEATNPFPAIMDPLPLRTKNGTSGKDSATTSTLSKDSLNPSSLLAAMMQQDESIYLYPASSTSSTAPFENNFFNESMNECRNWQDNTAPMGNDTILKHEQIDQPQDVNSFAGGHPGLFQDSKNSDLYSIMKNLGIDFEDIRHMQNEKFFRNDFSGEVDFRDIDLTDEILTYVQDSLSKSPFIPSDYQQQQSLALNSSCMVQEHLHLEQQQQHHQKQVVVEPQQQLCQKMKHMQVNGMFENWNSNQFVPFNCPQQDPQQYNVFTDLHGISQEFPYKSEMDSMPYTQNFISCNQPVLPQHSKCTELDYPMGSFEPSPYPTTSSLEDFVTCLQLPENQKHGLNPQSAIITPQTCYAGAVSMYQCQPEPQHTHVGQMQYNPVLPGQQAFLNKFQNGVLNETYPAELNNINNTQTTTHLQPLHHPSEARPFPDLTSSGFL
# Fh CTSL1 inh: Fasciola hepatica cathepsin L1 inhibitors, primary screen, counter-screen for PFM18AAP inhibitor project, biochemical, QFRET, fluorogenic peptide substrate. inhibition, % at 5.96 µM. AID 1906, 2009. 300,000 tested, 0.49% active. recombinant F. hepatica cathepsin L1, Z-Leu-Arg-MCA fluorescence;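 active means inhibition above the mean of all tested compounds plus 3 SD, set per screening campaign, cut at about 17% in these data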;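 further: 0% = plate median of test compound wells and 100% = 1 µM Z-Phe-Ala-diazomethylketone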
# HDAC3 inhib: HDAC3 deacetylase inhibitors, primary screen, biochemical, fluorescence, cell-free homogeneous | Histone deacetylase 3 (Homo sapiens), O15379 | recombinant HDAC3, fluorogenic peptide/trypsin coupled | inhibition, % at 8.3 µM | 320,000 tested, 0.15% active | AID 2718, 2010; in the data active means inhibition above about 26%, passing the limit was not always enough
# GAA850 FXN act: FXN promoter activators, primary screen, cell-based, luciferase luminescence, HEK293 lucGAA850 | HEK293 lucGAA850 FXN promoter luciferase reporter, 24 h; percent of 10 µM SAHA response | activation, % at 6 µM | 360,000 tested, 0.56% active;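 active means activation above the average of all compounds screened plus 3 SD, cutoff fixed separately per campaign, cut at about 7.5% in these data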;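 further: 0% = DMSO wells and 100% = 10 µM SAHA wells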
# SENP1 inh: human SENP1 catalytic domain inhibitors, primary screen, biochemical, FRET, uHTS | Sentrin-specific protease 1 (Homo sapiens), Q9P0U3 | recombinant SENP1 catalytic domain, CyPet-SUMO1-YPet FRET cleavage | inhibition, % at 10 µM | 360,000 tested, 0.21% active;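 active means inhibition at least 30% at 10 µM, raw YFP signal under a set limit, fluorescence ratio 0.5 to 1.5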;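 further: 0% = enzyme with DMSO and 100% = no enzyme wells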
#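 Test system: human SENP1 catalytic domain; medium: Tris pH 8 buffer plus EDTA, NaCl, BME, BSA, NP40, catalase; incubation: 50 min reaction at room temperature; technique: FRET, CFP and YFP emission; controls: no-enzyme low control and enzyme-plus-DMSO high control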
# M18AAP inhibitor: PfM18AAP inhibitors, malaria aminopeptidase, primary screen, biochemical, QFRET, recombinant enzyme | 290,000 tested, 1.2% active | AID 1822, 2009 | H-Glu-NHMec fluorogenic cleavage | inhibition, % at 7.35 µM;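 active means inhibition above the campaign mean inhibition over all tested compounds plus 3 SD, cut at about 28% in these data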;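 further: 0% = plate median of test compound wells and 100% = 2 mM ZnCl2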
# Numbers without * were called inactive; / = no result given. Only some compounds are listed: those with a hit (about 4.2% of all), similar ones and a draw of the others.
SMILES,AHR activator,Fh CTSL1 inh,HDAC3 inhib,GAA850 FXN act,SENP1 inh,M18AAP inhibitor
CCOC(=O)N1CCC(=NNc2ncc(C(F)(F)F)cc2Cl)CC1,11,-4,-1,3,1,12
COc1cccc(C(=O)NNC(=O)c2ccc3ccccc3c2O)c1,-1,0,6,2,-1,/
CCc1cc(-c2[nH]ncc2-c2ccc(OC)cc2)c(O)cc1O,31,-3,2,0,2,6
COc1cccc(C(=O)CN2CCN(S(=O)(=O)c3cccc([N+](=O)[O-])c3)CC2)c1,-3,-1,0,3,-2,-8
Cc1cc(C)nc(NN2C(=O)/C(=C/c3ccc(O)cc3)SC2=S)n1,2,0,1,0,67,30*
O=C1C=C(c2ccc3cc[nH]c3c2)C[C@@H](c2ccc3c(c2)OCO3)C1,21,/,10,-2,-15,/
NC(=O)NC(CC(=O)Nc1cccnc1)c1cccc(Br)c1 (stereo unspecified),2,5,-1,2,3,5
N/C(=N\OC(=O)c1cccc2ccccc12)c1ccncc1,67*,-2,0,2,2,-1
Brc1ccc(-c2csc(-c3c[nH]c4ccccc34)n2)cc1,78*,-1,5,1,-1,3
O=C(COc1cccc2cccnc12)Nc1ccccc1N1CCOCC1,4,1,5,1,0,-1
CC(=O)c1c(C)[nH]c(C(=O)N2CCc3ccccc3C2)c1C,48*,1,10,-1,0,7
COc1ccc(-c2ccc(N3C(c4ccsc4)=Cc4ccc(F)cc4C3c3c[nH]c4ccccc34)cc2)cc1 (stereo unspecified),/,/,/,/,-4,/
COc1ccc(N(C)S(=O)(=O)c2cccc(C(=O)OCC(=O)N3CC(C)CC(C)C3)c2)cc1 (stereo unspecified),-1,/,4,2,2,/
N#CCCN(Cc1ccccc1)C(=O)CCC(=O)c1ccc(F)cc1,/,/,/,-1,-5,/
Cc1ccc2nc(SC(C)C(=O)N3CCCC3)[nH]c2c1 (stereo unspecified),73*,-2,0,0,0,3
C=CCN(CC=C)C(=O)c1ccccc1NC(=O)c1ccccc1C,56*,2,0,0,1,1
C[C@@H]1CN([C@@H](C)CO)C(=O)CCCn2nncc2CO[C@@H]1CN(C)S(=O)(=O)c1cccc(C#N)c1,/,/,/,1,3,/
COCc1cc(=O)[nH]c(Nc2nc3ccc(C)cc3o2)n1,48*,1,-6,-15,-1,7
Cc1ccc(S(=O)(=O)N2CCCCC2C(=O)Nc2ccc(N(C)C)cc2)cc1 (stereo unspecified),7,/,3,-1,0,/
CC(=O)c1cccc(NS(=O)(=O)c2ccc3c(c2)N(C(C)=O)CCO3)c1,2,-2,-1,0,0,4
O=C1/C(=C\c2cccs2)Sc2ccc3ccccc3c21,62*,-1,0,6,4,16
CC(=O)c1ccc(N2Cc3ccccc3C2=NC(=O)c2cccs2)cc1,-3,3,12,4,-4,-4
CCCCCc1cc(=O)[nH]c(=S)[nH]1,0,-1,6,0,1,7
CC1CCCC/C1=N\NC(=S)Nc1ccccc1 (stereo unspecified),60*,-1,8,4,2,14
COC(=O)c1cc(C)nc2c1C(=O)C(=O)C=C2N1CCOCC1,-1,110*,2,-13,9,6
SMILES,AHR activator,Fh CTSL1 inh,HDAC3 inhib,GAA850 FXN act,SENP1 inh,M18AAP inhibitor
O=C(Nc1cccc2c1C(=O)NC2=O)c1ccc(N2C(=O)CCC2=O)cc1,1,42*,-15,1,0,3
Cc1cc(F)ccc1NC(=O)c1cc(S(=O)(=O)N2CCc3ccccc32)cn1C,0,2,/,-1,3,0
Cc1cccc(-n2c(O)cnc2Nc2nc(C)cc(C)n2)c1,65*,-2,-1,0,1,5
Cc1nn(-c2ccccc2)c2nc3c(cc12)C(=O)CCC3,55*,0,3,3,2,-2
CC(C)C[C@H](NC(=O)OC(C)(C)C)c1nnc(SCc2ccccc2)o1,1,23*,11,1,-1,3
Cc1cccc(N/C=C/C(=C(C#N)C#N)N(C)C)c1,48*,-1,6,-1,-2,-10
COCC(=O)N[C@H]1CC[C@@H](CC(=O)NCc2ccccc2OC)O[C@@H]1CO,/,/,/,/,1,/
NNC(=O)c1n[nH]c2c1CC(C1CCCCC1)CC2 (stereo unspecified),2,3,8,2,0,/
Cn1c(CC2C(=O)Nc3ccc(Br)cc32)nc2ccccc2c1=O (stereo unspecified),50*,4,2,-3,-22,-4
Cc1[nH]c2ccccc2c1/C=N/Nc1ccccn1,/,/,/,/,/,2
C/C(=N/NC(=O)CNC(=O)CCc1ccccc1)c1ccc(Cl)c(Cl)c1,-1,-1,-1,-2,3,1
Nc1ccccc1O,74*,/,4,0,17,/
Cc1[nH]c2ccccc2c1C(=O)CN1CCC(C)CC1,56*,-1,-3,1,-2,0
CC(=O)N(CCC(c1ccccc1)c1ccco1)Cc1cccs1 (stereo unspecified),5,22*,1,2,-3,-14
O=C(Nc1ccsc1C(=O)NC1CC1)c1ccccc1,59*,-1,-11,-1,0,-4
COc1ccc(-c2[nH]c(-c3cccc(OC)c3)nc2SCC(=O)NCc2ccco2)cc1,77*,4,-7,-2,1,2
COc1ccc(OC)c(C2CC(=O)N3CN(c4cccc(Cl)c4)CSC3=C2C#N)c1 (stereo unspecified),8,2,5,0,-2,20
CCN=C1S/C(=C\c2cc(Br)c(O)c(OC)c2)C(=O)N1CC,/,/,3,3,-28,6
NS(=O)(=O)c1ccc(NC(=O)COC(=O)CN2C(=O)C3CC=CCC3C2=O)cc1 (stereo unspecified),0,/,2,0,1,/
CN1CCCC(n2nc(Cc3ccc(Cl)cc3)c3ccccc3c2=O)CC1 (stereo unspecified),-3,1,1,-4,-1,/
O=C(Nc1cccc(C(F)(F)F)c1)Oc1ccc(Cl)c2cccnc12,49*,2,11,-1,1,-4

# Compound activity as filed in PubChem BioAssay.
